Source: ChEMBL document CHEMBL5678808, “Human target validation of phosphoinositide 3-kinase (PI3K)β: effects on platelets and insulin sensitivity, using AZD6482 a novel PI3Kβ inhibitor” (J Thromb Haemost, 2012)
Activity calls are given as the source filed them. The rule behind the calls is not given here.

Legend:
[1] = target: Mitogen-activated protein kinase 12 (Homo sapiens) (UniProt P53778); assay: Inhibition of human MAPK12 at 10 uM relative to control
[2] = Toxicity in Sprague-Dawley rat hyperinsulinemic-euglycemic glucose clamp model assessed as increase in blood pressure at 1000 ug/kg/min, iv for 2 mins followed by 50 ug/kg/min, iv for 28 mins; format: organism-based; settings: in vivo, 0.5 h, time 30 min
How it was run: (§1)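 Anesthetized rats underwent two consecutive hyperinsulinemic–euglycemic clamps with human insulin infusion: a baseline Clamp1, then Clamp2 with vehicle or AZD6482 i.v. (n = 4–5/group). Blood pressure and heart rate were followed during control periods and after drug administration. Steady-state glucose infusion rate maintained euglycemia.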

[3] = Toxicity in Sprague-Dawley rat assessed as change in blood pressure at 6000 ug/kg, iv for 2 mins followed by 300 ug/kg/min, iv for 28 mins; format: organism-based; settings: in vivo, 6 mg/kg, 0.5 h, time 30 min
How it was run: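 Blood pressure was monitored in anesthetized rats during hyperinsulinemic–euglycemic clamps. There was an initial control period, then i.v. drug at 1000 μg kg−1 + 50 μg kg min−1 or 6000 μg kg−1 + 300 μg kg min−1. Heart rate was also recorded.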

Canis familiaris = assay: Antithrombotic activity in Beagle dog model of arterial thrombosis and bleeding assessed as blood loss at 0.005 to 0.24 ug/kg/min, iv via bolus for 29 mins and measured for 15 mins; format: functional, organism-based; settings: Canis lupus familiaris
How it was run: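 Modified Folts' model of thrombosis in a damaged, stenosed femoral artery of anesthetized dogs. Animals first received saline vehicle. Consecutive i.v. doses then followed, each given over a 30-min period as a bolus (0.03–1.3 μg kg−1) plus an infusion (0.005–0.24 μg kg min−1). Read-outs were cyclic flow reductions, expressed as % restoration of blood flow, plus bleeding time, blood loss and plasma drug exposure. Mean ± SEM, n = 6.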

[4] = target: Dual specificity tyrosine-phosphorylation-regulated kinase 2 (Homo sapiens) (UniProt Q92630); assay: Inhibition of human DYRK2 at 10 uM relative to control
[5] = Inhibition of PI3Kbeta in Beagle dog whole blood assessed as reduction in ADP-induced platelet aggregation preincubated for 5 mins followed by ADP addition and measured for 6 mins by impedance aggregometry; format: tissue-based; settings: Canis lupus familiaris
How it was run: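 Ex vivo whole blood impedance aggregometry (Multiplate) with ADP as agonist, using blood drawn from anesthetized dogs in the Folts' model. Dogs were given i.v. bolus plus infusion doses over consecutive 30-min periods. Inhibition was related to measured plasma drug concentration to derive EC50. Mean ± SEM, n = 6.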

[6] = target: Serine-protein kinase ATM (Homo sapiens, UniProt Q13315); assay: Inhibition of ATM (unknown origin)
[7] = Protein binding in rat plasma assessed as unbound fraction; format: ADME, cell-free
[8] = Plasma concentration in Sprague-Dawley rat hyperinsulinemic-euglycemic glucose clamp model at […], iv for 2 mins followed by 300 ug/kg/min, iv for 28 mins; format: ADME, organism-based; settings: time 30 min
How it was run: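 Plasma drug levels were sampled during the drug-infusion clamp period (Clamp2) in anesthetized rats under a human-insulin hyperinsulinemic–euglycemic clamp. I.v. regimens were 1000 μg kg−1 + 50 μg kg min−1 or 6000 μg kg−1 + 300 μg kg min−1; mean ± SEM, n = 4–5/group.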

[9] = target: Mitogen-activated protein kinase 8 (Homo sapiens) (UniProt P45983); assay: Inhibition of human JNK1 at 10 uM relative to control
Rattus norvegicus [10] = organism: Rattus norvegicus; assay: Inhibition of rat CK1 at 10 uM relative to control
[11] = target: Vascular endothelial growth factor receptor 2 (Homo sapiens, UniProt P35968); assay: Inhibition of human KDR
[12] = target: Ribosomal protein S6 kinase alpha-5 (Homo sapiens) (UniProt O75582); assay: Inhibition of human MSK1 at 10 uM relative to control
[13] = Toxicity in Sprague-Dawley rat hyperinsulinemic-euglycemic glucose clamp model assessed as change in heart rate at 1000 ug/kg/min, iv for 2 mins followed by 50 ug/kg/min, iv for 28 mins; format: organism-based; settings: in vivo, 0.5 h, time 30 min; how it was run: as §1
[14] = target: Aurora kinase C (Homo sapiens) (UniProt Q9UQB9); assay: Inhibition of human AuroraC at 10 uM relative to control
[15] = Renal clearance (0 to 24 hrs) in human at 121.5 to 364.5 mg, iv administered for 3 hrs via infusion by LC-MS/MS analysis; settings: in vivo
[16] = target: MAP kinase-interacting serine/threonine-protein kinase 1 (Homo sapiens) (UniProt Q9BUB5); assay: Inhibition of human MNK1 at 10 uM relative to control
[17] = target: Homeodomain-interacting protein kinase 2 (Homo sapiens) (UniProt Q9H2X6); assay: Inhibition of human HIPK2 at 10 uM relative to control
[18] = Toxicity in Sprague-Dawley rat hyperinsulinemic-euglycemic glucose clamp model assessed as increase in blood pressure at 6000 ug/kg/min, iv for 2 mins followed by 300 ug/kg/min, iv for 28 mins; format: organism-based; settings: in vivo, 0.5 h, time 30 min; how it was run: as §1
Rattus norvegicus [19] = assay: Insulin sensitizing activity in Sprague-Dawley rat hyperinsulinemic-euglycemic glucose clamp model assessed as glucose infusion rate required to maintain euglycemia during infusion of human insulin at 1000 ug/kg/min, iv for 2 mins followed by 50 ug/kg/min, iv for 28 mins measured during clamp 1 (reference value: 124 +/- 4 umol/min/kg); format: functional; settings: time 30 min, 0.5 h
How it was run: (§2)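 Anesthetized rats; hyperinsulinemic–euglycemic clamp with human insulin infused. A baseline clamp (Clamp1) was followed by a second clamp (Clamp2) with vehicle or drug i.v. The drug was given as a low dose (1000 μg kg−1 + 50 μg kg min−1) or a high dose (6000 μg kg−1 + 300 μg kg min−1). Steady-state glucose infusion rate for euglycemia was recorded, with plasma glucose, human insulin and total insulin; mean ± SEM, n = 4–5/group.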

[20] = target: Calcium/calmodulin-dependent protein kinase kinase 2 (Homo sapiens) (UniProt Q96RR4); assay: Inhibition of human CAMKKbeta at 10 uM relative to control
[21] = target: 3-phosphoinositide-dependent protein kinase 1 (Homo sapiens) (UniProt O15530); assay: Inhibition of human PDPK1 at 10 uM relative to control
[22] = target: Serine/threonine-protein kinase Nek7 (Homo sapiens) (UniProt Q8TDX7); assay: Inhibition of human NEK7 at 10 uM relative to control
Rattus norvegicus [23] = assay: Insulin sensitizing activity in Sprague-Dawley rat hyperinsulinemic-euglycemic glucose clamp model assessed as total insulin level during infusion of human insulin at 1000 ug/kg/min, iv for 2 mins followed by 50 ug/kg/min, iv for 28 mins measured during clamp 1 (reference value: 2.2 +/- 0.1 nM); format: functional; settings: time 30 min, 0.5 h; how it was run: as §2
[24] = Clearance in human at 0.9 to 455.8 mg, iv administered for 3 hrs via infusion by LC-MS/MS analysis; format: ADME, organism-based; settings: in vivo, dose 0.9-455.8 mg
How it was run: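 Randomized, double-blind, placebo-controlled single ascending-dose study in healthy male volunteers aged 18–36. Each subject received a 3-h i.v. infusion (0.9–455.8 mg). Plasma levels were measured by protein precipitation and LC-MS/MS (LLOQ 0.005 μm), with non-compartmental PK analysis. Half-life was calculated only for the four highest dose groups. The 3-h sample was taken as Css.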

Serine/threonine-protein kinase Nek7 (Homo sapiens), sequence (Q8TDX7 whole entry, looked up, the tested form may be a part): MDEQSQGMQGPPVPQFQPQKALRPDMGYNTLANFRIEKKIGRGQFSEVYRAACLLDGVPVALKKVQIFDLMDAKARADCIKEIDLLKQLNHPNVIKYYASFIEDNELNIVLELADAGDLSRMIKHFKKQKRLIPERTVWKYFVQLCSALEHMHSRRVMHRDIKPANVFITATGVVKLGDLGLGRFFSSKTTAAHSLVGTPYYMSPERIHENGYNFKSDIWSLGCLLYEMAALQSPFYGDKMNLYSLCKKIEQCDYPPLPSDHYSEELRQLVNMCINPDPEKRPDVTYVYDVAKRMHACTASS
Mitogen-activated protein kinase 12 (Homo sapiens), sequence (P53778 whole entry): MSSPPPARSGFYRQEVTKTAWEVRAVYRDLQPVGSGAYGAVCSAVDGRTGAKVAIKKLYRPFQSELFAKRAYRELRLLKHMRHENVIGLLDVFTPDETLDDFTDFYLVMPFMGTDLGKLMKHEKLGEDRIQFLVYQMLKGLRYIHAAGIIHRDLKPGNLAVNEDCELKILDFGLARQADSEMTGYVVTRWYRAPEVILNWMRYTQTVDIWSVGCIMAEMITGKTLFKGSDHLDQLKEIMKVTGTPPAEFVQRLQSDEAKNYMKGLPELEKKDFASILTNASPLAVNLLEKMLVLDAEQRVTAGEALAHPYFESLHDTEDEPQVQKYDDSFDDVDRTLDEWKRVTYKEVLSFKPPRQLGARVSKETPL
Aurora kinase C (Homo sapiens), sequence (Q9UQB9 whole entry, the tested form may be a part): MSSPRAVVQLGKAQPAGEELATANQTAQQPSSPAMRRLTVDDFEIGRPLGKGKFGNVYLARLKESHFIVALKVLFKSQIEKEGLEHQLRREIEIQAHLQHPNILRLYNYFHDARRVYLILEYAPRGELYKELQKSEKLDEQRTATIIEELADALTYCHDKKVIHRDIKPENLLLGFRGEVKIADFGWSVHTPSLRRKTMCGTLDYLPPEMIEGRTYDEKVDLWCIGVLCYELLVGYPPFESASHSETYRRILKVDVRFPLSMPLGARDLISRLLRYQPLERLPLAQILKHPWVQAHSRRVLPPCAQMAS
3-phosphoinositide-dependent protein kinase 1 (Homo sapiens), sequence (O15530 whole entry): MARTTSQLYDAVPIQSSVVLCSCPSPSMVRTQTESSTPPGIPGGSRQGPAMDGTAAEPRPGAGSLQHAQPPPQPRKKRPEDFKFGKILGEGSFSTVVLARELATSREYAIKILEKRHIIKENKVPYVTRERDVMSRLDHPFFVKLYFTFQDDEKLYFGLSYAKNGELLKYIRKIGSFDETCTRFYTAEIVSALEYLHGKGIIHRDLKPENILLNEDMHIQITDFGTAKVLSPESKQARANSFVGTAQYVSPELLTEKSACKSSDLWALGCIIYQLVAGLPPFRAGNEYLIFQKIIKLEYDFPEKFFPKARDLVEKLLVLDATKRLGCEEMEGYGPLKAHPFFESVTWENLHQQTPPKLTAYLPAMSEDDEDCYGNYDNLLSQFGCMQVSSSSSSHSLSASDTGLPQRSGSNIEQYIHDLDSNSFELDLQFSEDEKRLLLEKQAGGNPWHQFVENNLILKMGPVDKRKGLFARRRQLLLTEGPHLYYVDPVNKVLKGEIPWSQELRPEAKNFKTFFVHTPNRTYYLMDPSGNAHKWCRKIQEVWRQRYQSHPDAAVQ
Vascular endothelial growth factor receptor 2, sequence (P35968 whole entry): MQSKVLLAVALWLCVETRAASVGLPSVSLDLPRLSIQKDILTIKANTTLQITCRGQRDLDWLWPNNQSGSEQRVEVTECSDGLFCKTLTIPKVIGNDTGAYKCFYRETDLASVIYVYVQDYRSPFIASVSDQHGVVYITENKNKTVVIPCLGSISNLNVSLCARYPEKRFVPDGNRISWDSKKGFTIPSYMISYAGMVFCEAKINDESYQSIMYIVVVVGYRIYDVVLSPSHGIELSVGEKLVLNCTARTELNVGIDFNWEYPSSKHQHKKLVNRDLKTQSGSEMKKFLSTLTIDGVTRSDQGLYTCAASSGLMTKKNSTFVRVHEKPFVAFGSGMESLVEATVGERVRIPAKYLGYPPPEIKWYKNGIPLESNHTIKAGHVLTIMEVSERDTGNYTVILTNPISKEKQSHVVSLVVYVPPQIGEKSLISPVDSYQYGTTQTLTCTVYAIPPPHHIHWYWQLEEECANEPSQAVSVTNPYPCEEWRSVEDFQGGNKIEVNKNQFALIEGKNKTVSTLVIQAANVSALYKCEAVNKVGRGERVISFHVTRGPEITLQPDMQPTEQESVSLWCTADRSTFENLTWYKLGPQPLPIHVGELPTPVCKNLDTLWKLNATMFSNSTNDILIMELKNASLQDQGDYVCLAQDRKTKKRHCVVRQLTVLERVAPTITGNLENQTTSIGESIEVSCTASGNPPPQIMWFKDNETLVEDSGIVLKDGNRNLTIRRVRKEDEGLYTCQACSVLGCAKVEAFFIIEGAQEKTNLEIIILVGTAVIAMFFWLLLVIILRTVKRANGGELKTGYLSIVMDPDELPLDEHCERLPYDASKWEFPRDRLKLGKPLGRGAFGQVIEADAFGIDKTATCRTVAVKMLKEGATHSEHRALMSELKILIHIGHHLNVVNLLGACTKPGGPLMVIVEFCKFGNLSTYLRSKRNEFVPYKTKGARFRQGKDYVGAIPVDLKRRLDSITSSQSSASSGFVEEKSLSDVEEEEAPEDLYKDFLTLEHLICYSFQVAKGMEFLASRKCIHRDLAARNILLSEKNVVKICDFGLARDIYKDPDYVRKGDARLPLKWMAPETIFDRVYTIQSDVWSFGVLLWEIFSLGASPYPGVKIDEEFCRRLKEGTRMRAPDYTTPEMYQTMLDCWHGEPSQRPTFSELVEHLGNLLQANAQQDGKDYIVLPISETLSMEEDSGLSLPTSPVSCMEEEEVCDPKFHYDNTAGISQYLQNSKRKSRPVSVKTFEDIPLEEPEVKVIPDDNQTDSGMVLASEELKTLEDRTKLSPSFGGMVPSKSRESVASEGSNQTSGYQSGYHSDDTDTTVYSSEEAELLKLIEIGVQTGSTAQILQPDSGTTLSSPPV
MAP kinase-interacting serine/threonine-protein kinase 1 (Homo sapiens), sequence (Q9BUB5 whole entry, looked up): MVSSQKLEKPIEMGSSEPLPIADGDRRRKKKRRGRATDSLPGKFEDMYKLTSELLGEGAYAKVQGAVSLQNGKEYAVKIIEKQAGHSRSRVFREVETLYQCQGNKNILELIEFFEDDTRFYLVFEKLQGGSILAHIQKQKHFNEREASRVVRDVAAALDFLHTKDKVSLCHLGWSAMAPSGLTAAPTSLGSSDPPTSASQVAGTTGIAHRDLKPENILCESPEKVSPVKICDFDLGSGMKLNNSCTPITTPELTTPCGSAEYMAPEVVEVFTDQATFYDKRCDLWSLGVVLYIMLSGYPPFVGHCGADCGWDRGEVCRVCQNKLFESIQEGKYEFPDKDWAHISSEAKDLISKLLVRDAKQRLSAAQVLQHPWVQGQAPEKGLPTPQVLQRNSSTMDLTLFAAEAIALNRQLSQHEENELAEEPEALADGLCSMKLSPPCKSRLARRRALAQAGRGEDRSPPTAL
Mitogen-activated protein kinase 8 (Homo sapiens), sequence (P45983 whole entry): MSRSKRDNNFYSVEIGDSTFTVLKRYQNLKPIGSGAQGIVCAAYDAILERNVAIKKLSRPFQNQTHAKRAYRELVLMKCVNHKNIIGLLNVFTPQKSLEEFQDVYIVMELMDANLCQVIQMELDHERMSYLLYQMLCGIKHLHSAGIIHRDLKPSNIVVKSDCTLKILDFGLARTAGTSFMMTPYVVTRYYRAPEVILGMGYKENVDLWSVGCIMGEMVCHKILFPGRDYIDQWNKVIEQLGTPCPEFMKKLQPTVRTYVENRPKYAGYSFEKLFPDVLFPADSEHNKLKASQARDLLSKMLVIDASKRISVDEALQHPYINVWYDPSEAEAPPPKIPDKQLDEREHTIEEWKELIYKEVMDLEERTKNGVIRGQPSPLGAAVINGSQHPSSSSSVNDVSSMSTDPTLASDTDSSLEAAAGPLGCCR
Calcium/calmodulin-dependent protein kinase kinase 2 (Homo sapiens), sequence (Q96RR4 2-588 limits assumed): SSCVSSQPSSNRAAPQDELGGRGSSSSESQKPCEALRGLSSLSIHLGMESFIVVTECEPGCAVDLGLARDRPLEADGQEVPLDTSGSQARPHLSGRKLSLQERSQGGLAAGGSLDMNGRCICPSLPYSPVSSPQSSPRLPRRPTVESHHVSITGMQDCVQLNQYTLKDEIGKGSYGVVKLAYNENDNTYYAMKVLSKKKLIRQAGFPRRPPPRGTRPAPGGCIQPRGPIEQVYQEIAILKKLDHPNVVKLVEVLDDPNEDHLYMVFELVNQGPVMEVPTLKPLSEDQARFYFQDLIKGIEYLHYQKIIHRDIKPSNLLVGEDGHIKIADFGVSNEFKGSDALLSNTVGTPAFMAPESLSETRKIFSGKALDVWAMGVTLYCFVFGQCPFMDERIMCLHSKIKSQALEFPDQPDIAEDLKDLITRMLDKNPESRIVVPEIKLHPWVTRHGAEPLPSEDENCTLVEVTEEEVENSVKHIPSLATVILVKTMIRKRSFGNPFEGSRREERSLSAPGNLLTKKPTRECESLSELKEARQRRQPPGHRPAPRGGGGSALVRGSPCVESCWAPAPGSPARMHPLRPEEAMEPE
Dual specificity tyrosine-phosphorylation-regulated kinase 2 (Homo sapiens), sequence (Q92630 whole entry): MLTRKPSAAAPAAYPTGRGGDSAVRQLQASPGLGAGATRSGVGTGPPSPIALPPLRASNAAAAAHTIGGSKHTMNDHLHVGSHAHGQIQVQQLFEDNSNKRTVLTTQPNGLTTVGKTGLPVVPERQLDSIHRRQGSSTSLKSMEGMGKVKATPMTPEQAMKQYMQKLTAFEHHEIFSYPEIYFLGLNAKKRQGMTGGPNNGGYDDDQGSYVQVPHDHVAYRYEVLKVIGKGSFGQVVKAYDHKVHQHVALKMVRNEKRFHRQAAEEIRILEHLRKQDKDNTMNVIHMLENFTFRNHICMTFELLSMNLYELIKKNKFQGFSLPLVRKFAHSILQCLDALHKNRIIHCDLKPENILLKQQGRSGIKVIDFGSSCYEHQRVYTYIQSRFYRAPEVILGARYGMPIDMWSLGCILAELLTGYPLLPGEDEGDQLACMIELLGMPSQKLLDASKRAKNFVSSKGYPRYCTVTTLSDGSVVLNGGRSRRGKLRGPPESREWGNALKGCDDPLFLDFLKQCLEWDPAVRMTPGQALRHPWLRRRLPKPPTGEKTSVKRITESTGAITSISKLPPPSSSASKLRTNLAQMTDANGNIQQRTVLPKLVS

## Cc1cc([C@@H](C)Nc2ccccc2C(=O)O)c2nc(N3CCOCC3)cc(=O)n2c1 [AZD-6482]
[1]
  inhibition: 3.4%
[2]
  Activity: 6 mmHg
[3]
  Activity: Non-Toxic
Canis familiaris
  Activity: inactive
[4]
  inhibition: 18%
[5]
  EC50: 0.13 µM
[6]
  IC50: > 30 µM
[7]
  fraction unbound: 0.11
[8]
  concentration at 0.5 h: 26.8 µM
[9]
  inhibition: 9.1%
Rattus norvegicus [10]
  inhibition: 6.6%
[11]
  IC50: > 117 µM
[12]
  inhibition: -4.2%
[13]
  Activity: Non-Toxic
[14]
  inhibition: 56%
[15]
  CL renal at 3 h: 1.5 mL/min
[16]
  inhibition: -9.8%
[17]
  inhibition: 1%
[18]
  Activity: 15 mmHg
Rattus norvegicus [19]
  Activity: 105 µmol/min/kg
[20]
  inhibition: 14%
[21]
  inhibition: 16%
[22]
  inhibition: 7.1%
Rattus norvegicus [23]
  Activity: 2.2 nM
[24]
  clearance: 1180 mL/min
